# A selection: hits, their analogues and other compounds. The true share with any hit is near 4.3%.
# APP 5'UTR act: activates APP 5'UTR luciferase reporter | SH-SY5Y APP 5'UTR luciferase reporter, luminescence; zero percent = DMSO vehicle wells | activation, % at 2 µM | hit rate 1% among 190,000;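 active = activation above a set limit, based on mean plus 3 SD of controls, cut at about 140% in these data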
# FLuc act counter: firefly luciferase counter-screen for stimulation assays | P08659 | ATPlite luciferase biochemical, luminescence, 10 min; 0 = ATP-free wells, 1 = DMSO control | activation factor at 10 µM | 200,000 tested, under 10 active | AID 1027;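 active = luciferase activation factor, scaled between plate controls, of at least 2 with compound at 10 µM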
# Target sequence (P08659 whole entry, looked up): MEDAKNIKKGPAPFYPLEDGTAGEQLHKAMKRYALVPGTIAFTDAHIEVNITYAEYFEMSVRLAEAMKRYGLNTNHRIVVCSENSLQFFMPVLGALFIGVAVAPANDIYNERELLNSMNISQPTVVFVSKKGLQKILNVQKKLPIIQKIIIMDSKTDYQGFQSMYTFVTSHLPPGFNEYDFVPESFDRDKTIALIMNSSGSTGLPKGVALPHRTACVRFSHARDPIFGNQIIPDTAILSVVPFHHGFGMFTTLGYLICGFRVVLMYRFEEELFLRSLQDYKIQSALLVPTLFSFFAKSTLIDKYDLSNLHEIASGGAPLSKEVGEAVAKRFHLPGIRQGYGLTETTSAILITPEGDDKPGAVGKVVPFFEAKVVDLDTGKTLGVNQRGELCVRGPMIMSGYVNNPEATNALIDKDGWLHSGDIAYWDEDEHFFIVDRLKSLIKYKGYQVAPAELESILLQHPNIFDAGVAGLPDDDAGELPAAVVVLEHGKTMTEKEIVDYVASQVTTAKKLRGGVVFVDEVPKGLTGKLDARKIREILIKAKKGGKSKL
#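 System: cell-free luciferase reagent; medium: PBS as buffer for the ATP substrate; doses: test compounds dosed from 2 mM stocks in 100% DMSO; incubation: 10 min, room temperature; measured by: luminescence from luciferase reaction; read-out: luciferase activation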
# sdo1 growth: compounds rescuing growth of sdo1-depleted yeast, bone marrow failure model; z-score at 10 µM; hit rate 0.21% among 140,000; AID 817; S. cerevisiae sdo1-depleted JHY4D growth rescue, OD600 30 h; active compounds read high; pdr5 snq2 efflux-pump mutant strain;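 active = z-score above 3 at both the 24 hr and the 30 hr optical density reads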;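 also: z-score against mean and SD of all compound wells on the same plate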
# NF-kB expr up: NF-kB expression increase, human neuronal cells. NF-kB reporter expression; active compounds read high. fold change at 12.5 µM. hit rate 1.6% among 190,000. AID 1239; in the data active = fold change above about 3.3
# STAT1 act: increases IFN-gamma driven STAT1 reporter signal | hit rate 2.6% among 200,000 | activation (% of control), % at 5.5 µM | AID 932 | NIH 3T3 STAT1-luciferase reporter, luminescence; 100% = IFN-gamma alone, no compound;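 active = activation above the screen-wide mean activation plus 3 SD, cut at about 130% in these data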;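 also: raw ratio to IFN-gamma control signal so 100% means no change and 0% no light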
# FLuc inhib CS: inhibits firefly luciferase, flagging false hits in luciferase inhibition screens; P08659; ATPLite firefly luciferase biochemical luminescence, 10 min; inhibition, % at 10 µM; hit rate 1.5% among 200,000; AID 1006;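 active = inhibition above about 50% when tested at 10 µM, limit read from the data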
# * marks the source's active call; other numbers are inactive results; . = not tested or not shown; [ ] = another dose, or the depositor's remark.
SMILES,APP 5'UTR act,FLuc act counter,sdo1 growth,NF-kB expr up,STAT1 act,FLuc inhib CS
COc1ccc(Cc2c(O)nc(SCC(=O)N3CCCCCC3)[nH]c2=O)cc1,-12,1,-0.52,1.1,107,-4
C(=N\Nc1nc2ccccc2s1)/c1cccs1,212*,0.5,-1.5,7.1*,146*,48
CN(c1ccc(C(=O)Nc2ccc3c(c2)OCCO3)cc1)S(C)(=O)=O,104,0.4,-0.02,2.6,127,56*
COc1ccc(OC)c(Cc2nnc(CCC(=O)N3CCCCC3c3nccs3)o2)c1 (stereo unspecified),35,1,.,2.3,134*,-2
COc1ccc(/C=N/NC(=S)Nc2cccc(C(=O)O)c2)cc1,29,0.4,.,1.5,72,56*
Cc1csc(=N)n1-c1ccc(Cl)cc1,35,0.9,-0.37,2.1,137*,11
COc1cccc(NC(=O)c2cccc(OC)c2OC)c1,57,0.7,-0.41,2.7,136*,27
O=C(NCCCN1CCOCC1)C(=O)N/N=C/c1ccc(F)cc1,10,1,.,1.6,100,-1
Cc1ccnc(NC(=S)NC(=O)c2ccco2)c1,149*,0.4,0.07,4.7*,130*,61*
O=C(COc1ccccc1)Nc1nc2ccccc2[nH]1,56,0.5,0.03,2.6,129*,48
Cc1ccc(S(=O)(=O)CCc2nc3ccccc3n2CCC#N)cc1,-15,1.1,-0.89,2.7,81,-8
COc1ccc(CCNC(=O)Cn2nc([N+](=O)[O-])c(Br)c2C)cc1OC,31,1.1,1.4,1.2,97,-6
Cc1cc(/C=C2\NC(=S)N(C)C2=O)ccc1N1CCCC1,125,0.9,.,3,138*,11
O=S(=O)(/C=C/c1ccccc1)N1CCN(c2nc(-c3ccccc3)nc3ccccc23)CC1,6,1,.,1.2,97,-3
COc1c(Cl)cnn(-c2ccc(Cl)c(Cl)c2)c1=O,5,1,.,1.2,106,1
Clc1ccc2c(c1)[C@H]1OCC[C@H]1[C@@H](c1ccco1)N2,17,0.4,-0.74,1.8,104,59*
O=C(O)CCCn1cc(NC(=O)COc2ccc([N+](=O)[O-])cc2)cn1,5,1.1,.,1.1,107,-8
CC1CC(C)CN(c2ncnc3c2cnn3Cc2ccc(Cl)cc2)C1 (stereo unspecified),-6,1.1,-0.98,0.86,97,-9
Cc1ccc(OCc2nc3ccccc3[nH]2)cc1,164*,0.1,0.54,1.1,147*,88*
O=C(Nc1ccc(C(F)(F)F)cc1)c1cnc(N2CCN(c3ccccn3)CC2)c2ccccc12,19,1.1,.,1.4,100,-8
CC(C)C(=O)Nc1ccc(-c2nc3cccnc3o2)cc1,151*,0.3,-0.29,2.7,147*,67*
NC(=O)c1nn(-c2ccc(Cl)cc2Cl)c(=O)cc1O,17,1,.,2.4,95,-4
C/C(=N\NC(=O)c1ccc(=O)[nH]n1)c1cccnc1,8,1,0.32,1.2,92,1
CC(=O)Nc1cccc(-c2nnc(SCc3ccccc3C#N)n2C)c1,1,1,1.2,1.1,99,-5
O=C(O)CCCNc1cc(N2CCC3(CC2)OCCO3)c2noc3c2c1C(=O)c1ccccc1-3,90,0.7,0.48,0.44,143*,28
SMILES,APP 5'UTR act,FLuc act counter,sdo1 growth,NF-kB expr up,STAT1 act,FLuc inhib CS
Fc1ccccc1-c1nc(-c2ccccc2)no1,157*,0.4,-0.73,6.5*,130*,60*
O=C(Nc1cnn(C23CC4CC(CC(C4)C2)C3)c1)c1cnn2cccnc12,84,0.3,-1.2,3,122,67*
Nc1nncn1C(=O)c1cccs1,13,1.1,0.53,0.98,102,-5
Cc1nn(C)c(C)c1CN(C)C(=O)CCCC(=O)O,19,1,1.3,1.2,102,-3
Cc1ccc(OC(=O)CCC(=O)NC(C)c2ccccc2)cc1 (stereo unspecified),22,1,-0.03,1.4,95,-1
COC(=O)CNc1ccc2c(c1)OCO2,-8,1,0.99,1.4,107,-2
CCN(C(=O)c1cc2ccccc2oc1=O)c1ccccc1,105,0.9,0.12,4.7*,124,6
Cn1cccc1C(=O)OCc1csc(-c2ccccc2)n1,150*,0.4,-1.4,5.8*,134*,61*

# Screening results deposited in PubChem BioAssay by several laboratories.
